Data: ChEMBL document CHEMBL3217692, “Synthesis and cytotoxicity evaluation of novel pyrido[3,4-d]pyrimidine derivatives as potential anticancer agents” (2012)

Assays:
Type in all cases: functional
[1] = system: K562; test: Cytotoxicity against human K562 cells assessed as cell growth at 10 uM after 48 hrs by sulforhodamine B assay relative to control; conditions: K562, 48 h, read-out: Activity
In short: (§1)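 Suspension lines were cultured in RPMI 1640 with 5% FBS and 2 mM L-glutamine, plated at 5000–40 000 cells/well and preincubated 24 h (37 °C, 5% CO2). Compound in DMSO was given at a single 10 μM dose for 48 h. Settled cells were fixed with 80% TCA (final 16%), then stained with SRB and read at 515 nm. Growth percentage was taken relative to time-zero and untreated control absorbances.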

[2] = system: NCI-H522; test: Cytotoxicity against human NCI-H522 cells assessed as cell growth at 10 uM after 48 hrs by sulforhodamine B assay relative to control; conditions: NCI-H522, 48 h, read-out: Activity
In short: (§2)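 Adherent cells were grown in RPMI 1640 with 5% FBS and 2 mM L-glutamine, seeded at 5000–40 000 cells/well by doubling time, and held 24 h at 37 °C, 5% CO2 before drug. Time-zero plates were TCA-fixed. Compound in DMSO, single dose 10 μM, 48 h. Cells were fixed with cold TCA (final 10%, 60 min, 4 °C) and stained with 0.4% SRB. Bound dye was dissolved in 10 mM Tris base and read at 515 nm. Percent growth was derived from time-zero, control and treated absorbances.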

[3] = system: HCT-116; test: Cytotoxicity against human HCT116 cells assessed as cell growth at 10 uM after 48 hrs by sulforhodamine B assay relative to control; conditions: HCT-116, 48 h, read-out: Activity; in short: as §2
[4] = system: U-251; test: Cytotoxicity against human U251 cells assessed as cell growth at 10 uM after 48 hrs by sulforhodamine B assay relative to control; conditions: U-251, 48 h, read-out: Activity
In short: (§3)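 NCI-60 single-dose screen. Cells were grown in RPMI 1640 with 5% FBS and 2 mM L-glutamine, seeded at 5000–40 000 cells/well according to doubling time, and pre-incubated 24 h at 37 °C, 5% CO2. Time-zero plates were TCA-fixed at dosing. Compound in DMSO was given at 10 μM for 48 h. Cells were then fixed in cold TCA, stained with 0.4% SRB, solubilised in 10 mM Tris base and read at 515 nm. Growth % was calculated from time-zero, control and treated absorbances.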

[5] = system: A498; test: Cytotoxicity against human A498 cells assessed as cell growth at 10 uM after 48 hrs by sulforhodamine B assay relative to control; conditions: A498, 48 h, read-out: Activity; in short: as §2
[6] = system: MOLT-4; test: Cytotoxicity against human MOLT4 cells assessed as cell growth at 10 uM after 48 hrs by sulforhodamine B assay relative to control; conditions: MOLT-4, 48 h, read-out: Activity; in short: as §1
[7] = system: NCI-H460; test: Cytotoxicity against human NCI-H460 cells assessed as cell growth at 10 uM after 48 hrs by sulforhodamine B assay relative to control; conditions: NCI-H460, 48 h, read-out: Activity; in short: as §2
[8] = Cytotoxicity against human Hs 578T cells assessed as cell growth at 10 uM after 48 hrs by sulforhodamine B assay relative to control; conditions: read-out: Activity; in short: as §2
[9] = system: A549; test: Cytotoxicity against human A549 cells assessed as cell growth at 10 uM after 48 hrs by sulforhodamine B assay relative to control; conditions: A549, 48 h, read-out: Activity; in short: as §2
[10] = system: SW-620; test: Cytotoxicity against human SW620 cells assessed as cell growth at 10 uM after 48 hrs by sulforhodamine B assay relative to control; conditions: SW-620, 48 h, read-out: Activity; in short: as §2
[11] = system: RPMI-8226; test: Cytotoxicity against human RPMI8226 cells assessed as cell growth at 10 uM after 48 hrs by sulforhodamine B assay relative to control; conditions: RPMI-8226, 48 h, read-out: Activity; in short: as §1
[12] = system: SF-295; test: Cytotoxicity against human SF295 cells assessed as cell growth at 10 uM after 48 hrs by sulforhodamine B assay relative to control; conditions: SF-295, 48 h, read-out: Activity; in short: as §2
[13] = system: MDA-MB-435; test: Cytotoxicity against human MDA-MB-435 cells assessed as cell growth at 10 uM after 48 hrs by sulforhodamine B assay relative to control; conditions: MDA-MB-435, 48 h, read-out: Activity; in short: as §2
[14] = system: TK-10; test: Cytotoxicity against human TK10 cells assessed as cell growth at 10 uM after 48 hrs by sulforhodamine B assay relative to control; conditions: TK-10, 48 h, read-out: Activity; in short: as §3
[15] = system: CAKI-1; test: Cytotoxicity against human CAKI-1 cells assessed as cell growth at 10 uM after 48 hrs by sulforhodamine B assay relative to control; conditions: CAKI-1, 48 h, read-out: Activity; in short: as §2
[16] = system: HOP-62; test: Cytotoxicity against human HOP62 cells assessed as cell growth at 10 uM after 48 hrs by sulforhodamine B assay relative to control; conditions: HOP-62, 48 h, read-out: Activity; in short: as §2
[17] = Cytotoxicity against human OVCAR4 cells assessed as cell growth at 10 uM after 48 hrs by sulforhodamine B assay relative to control; conditions: OVCAR-4, 48 h, read-out: Activity; in short: as §2
[18] = system: NCI-H322M; test: Cytotoxicity against human NCI-H322M cells assessed as cell growth at 10 uM after 48 hrs by sulforhodamine B assay relative to control; conditions: read-out: Activity; in short: as §2
[19] = system: T47D; test: Cytotoxicity against human T47D cells assessed as cell growth at 10 uM after 48 hrs by sulforhodamine B assay relative to control; conditions: read-out: Activity; in short: as §2
[20] = Cytotoxicity against human OVCAR5 cells assessed as cell growth at 10 uM after 48 hrs by sulforhodamine B assay relative to control; conditions: OVCAR-5, 48 h, read-out: Activity; in short: as §2
[21] = system: KM12; test: Cytotoxicity against human KM12 cells assessed as cell growth at 10 uM after 48 hrs by sulforhodamine B assay relative to control; conditions: KM12, 48 h, read-out: Activity; in short: as §2
[22] = system: SK-MEL-5; test: Cytotoxicity against human SK-MEL-5 cells assessed as cell growth at 10 uM after 48 hrs by sulforhodamine B assay relative to control; conditions: SK-MEL-5, 48 h, read-out: Activity; in short: as §2
[23] = system: Malme-3M; test: Cytotoxicity against human MALME-3M cells assessed as cell growth at 10 uM after 48 hrs by sulforhodamine B assay relative to control; conditions: read-out: Activity; in short: as §2
[24] = Cytotoxicity against human EKVX cells assessed as cell growth at 10 uM after 48 hrs by sulforhodamine B assay relative to control; conditions: read-out: Activity; in short: as §2
[25] = Cytotoxicity against human HCT15 cells assessed as cell growth at 10 uM after 48 hrs by sulforhodamine B assay relative to control; conditions: HCT-15, 48 h, read-out: Activity; in short: as §2
[26] = system: SN12C; test: Cytotoxicity against human SN12C cells assessed as cell growth at 10 uM after 48 hrs by sulforhodamine B assay relative to control; conditions: read-out: Activity; in short: as §2
[27] = Cytotoxicity against human NCI-ADR-RES cells assessed as cell growth at 10 uM after 48 hrs by sulforhodamine B assay relative to control; conditions: read-out: Activity; in short: as §2
[28] = system: SR; test: Cytotoxicity against human SR cells assessed as cell growth at 10 uM after 48 hrs by sulforhodamine B assay relative to control; conditions: read-out: Activity; in short: as §1

COc1nccc2c(-c3cccc(F)c3)nc(N)nc12
growth at 10 µM [1]: 95.2%
growth at 10 µM [2]: 78.6%
growth at 10 µM [3]: 104%
growth at 10 µM [4]: 94.9%
growth at 10 µM [5]: 88.5%
growth at 10 µM [6]: 77.8%
growth at 10 µM [7]: 112%
growth at 10 µM [8]: 103%
growth at 10 µM [9]: 94.7%
growth at 10 µM [10]: 112%
growth at 10 µM [11]: 107%
growth at 10 µM [12]: 97.5%
growth at 10 µM [13]: 118%
growth at 10 µM [14]: 101%
growth at 10 µM [15]: 104%
growth at 10 µM [16]: 104%
growth at 10 µM [17]: 97.6%
growth at 10 µM [18]: 112%
growth at 10 µM [19]: 93.5%
growth at 10 µM [20]: 96%
growth at 10 µM [21]: 104%
growth at 10 µM [22]: 108%
growth at 10 µM [23]: 115%
growth at 10 µM [24]: 104%
growth at 10 µM [25]: 95%
growth at 10 µM [26]: 115%
growth at 10 µM [27]: 110%
growth at 10 µM [28]: 111%
